TAAR1 ag: human TAAR1 agonism; actives 0.99% (n = 360,000); CHO RD-HGA16 TAAR1, Fluo-8 calcium fluorescence; vehicle wells 0%, saturating PEA agonist 100%; activation, % at 3 µM; Q96RJ0; AID 624467;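 active = activation above the mean activation of all test compounds in the run plus 3 SD, cut at about 38% in these data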
Target sequence (Q96RJ0 whole entry, looked up): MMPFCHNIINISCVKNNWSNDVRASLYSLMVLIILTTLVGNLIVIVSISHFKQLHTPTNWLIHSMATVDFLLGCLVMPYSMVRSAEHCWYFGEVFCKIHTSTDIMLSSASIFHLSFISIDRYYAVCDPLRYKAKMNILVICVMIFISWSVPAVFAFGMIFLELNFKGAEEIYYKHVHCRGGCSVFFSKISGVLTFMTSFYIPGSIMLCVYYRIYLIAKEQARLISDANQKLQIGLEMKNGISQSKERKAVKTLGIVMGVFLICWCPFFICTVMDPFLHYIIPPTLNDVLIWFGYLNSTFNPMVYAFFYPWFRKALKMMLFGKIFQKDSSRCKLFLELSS
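System: CHO-derived RD-HGA16 cells with stable Gα16 and human TAAR1 / Times: 17-24 h plating, Fluo-8 75 min 37 °C, 30 min RT / Technique: calcium-sensitive Fluo-8 signal, excitation 470-495, emission 515-575 nm / Measure: % activation relative to PEA EC100 response / Benchmarks: DMSO and PEA EC100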
OX1R antag-1: OX1R (human) antagonism. OX1R-expressing cells, FRET antagonist read-out. actives 1.8% (n = 330,000). inhibition, % at 6.6 µM. O43613; in the data active = inhibition mostly above about 38%, no sharp cut-off; inactive = mostly below about 40%
CHO parental Ca: counter-screen: ATP calcium response change in parental CHO cells; parental CHO-K1, ATP-induced calcium, Fluo-8 fluorescence; inhibition, % at 5.6 µM; actives 0.63% (n = 330,000); AID 463079;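 active = inhibition above that plate's mean sample inhibition plus 3 SD, cut at about 26% in these data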
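Test system: untransfected parental CHO cell line; also added: ATP stimulus; dosing: 5.6 µM, single dose; signal: calcium-sensitive Fluo-8 fluorescence; measure: percent inhibition of ATP-evoked calcium rise, normalized to controls; benchmarks: low control ATP plus DMSO, high control DMSO only; replication: one well per compound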
TAAR1 antagonist: human TAAR1 antagonism | inhibition, % at 3 µM | actives 1.5% (n = 360,000) | CHO RD-HGA16 TAAR1, Fluo-8 calcium fluorescence, antagonist | Q96RJ0;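 active = inhibition above a per-plate cutoff, the mean inhibition of test compounds on that plate plus 3 SD, cut at about 49% in these data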
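Assay system: RD-HGA16 CHO cells with stable hTAAR1 and Gα16 / Reagent: EC80 β-phenethylamine stimulus / Doses: 3 µM, single point / Timing: dye loading 75 min at 37 °C, then 30 min room temperature / Measured by: Fluo-8 intracellular calcium dye fluorescence, real-time kinetic reads / Controls: vehicle wells and EC80 agonist wells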
OX1R antag-2: human HCRTR1 antagonism. CHO/OX1R cells, Fluo-8 calcium fluorescence, orexin A. actives 0.43% (n = 330,000). O43613. AID 434989. inhibition, % at 5 µM;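 active = inhibition above its plate's threshold, mean inhibition of all tested compounds on the plate plus 3 SD, cut at about 37% in these data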
OX1R HTRF conf: confirmation of human orexin 1 receptor antagonists, HTRF format; shares compounds with OX1R antag-1; inhibition, % at 6.6 µM; AID 492964; actives 49% (n = 1,800); OX1R-expressing cells, HTRF antagonist assay; in the data active = inhibition above about 55%;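 note: CHO cells expressing OX1R stimulated with orexin A at about EC80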
CHO-K1 HTRF cnt: counter-screen: parental CHO-K1 HTRF response | shares compounds with OX1R antag-1 | parental CHO-K1 cells, HTRF counterscreen | inhibition, % at 6.6 µM | actives 48% (n = 1,800); in the data active = inhibition above about 17%
Of the large screens only hits and unclear results are named; the others gave an inactive call (follow-up assays come after a bar, where shown). Compounds with a hit are over-represented: about 4% of the library has one in this group of screens.

C=CCn1cc(/C=C/c2cc[n+](C)cc2)c2ccccc21	OX1R antag-1 87 | OX1R HTRF conf inactive | CHO-K1 HTRF cnt 33
Cn1cnnc1SCC(=O)Nc1ccc2ccccc2c1	none
CN(C(=O)CSc1nc(-c2cccs2)nc2ccccc12)C1CCS(=O)(=O)C1 (stereo not drawn)	none
NC(=O)c1c(NC(=O)c2ccccc2)sc2c1CCC2	OX1R antag-1 89 | OX1R HTRF conf 84 | CHO-K1 HTRF cnt inactive
CCOC(=O)C(C)/C(C)=N\Nc1ccc([N+](=O)[O-])cc1[N+](=O)[O-] (stereo not drawn)	OX1R antag-1 85 | OX1R HTRF conf inactive | CHO-K1 HTRF cnt 19
CC(=O)NS(=O)(=O)c1ccc(NC(=O)/C=C/c2cn(-c3ccccc3)nc2-c2ccccc2)cc1	none
O=[N+]([O-])c1nn(-c2ccc(Cl)cc2)n(O)c1=NCc1ccncc1	OX1R antag-1 84 | OX1R HTRF conf inactive | CHO-K1 HTRF cnt 54
O=c1oc(-c2ccccc2)nc2sc3c(c12)CCC3	none
Cc1ccc(Cl)cc1N(CC(=O)NC1CCCC1)C(=O)c1csnn1	none
O=C(/C=C1\NC2(CCCC2)Cc2ccccc21)C(=O)N/N=C/c1ccccc1O	OX1R antag-1 82 | OX1R HTRF conf inactive | CHO-K1 HTRF cnt inactive
O=C1NC(Cc2ccc(O)cc2)c2nc3cc(F)c(F)cc3c(=O)n2-c2cc3ccccc3cc21 (stereo not drawn)	none (no result: OX1R antag-1, CHO parental Ca, OX1R antag-2)
CCN(CC)CCNc1cc(C)nc2c1C(=O)C(=O)C=C2N1CCCCC1	OX1R antag-1 83 | OX1R HTRF conf inactive | CHO-K1 HTRF cnt 76
CC(=O)N(C)c1ccc(OCC(O)Cn2c(C)nc3ccccc32)cc1 (stereo not drawn)	none
Cc1cccn2c(=O)c3cc(C#N)c(=N)n(CCCN4CCOCC4)c3nc12	OX1R antag-1 144 | OX1R HTRF conf inactive | CHO-K1 HTRF cnt 64
CC1=NN(C(N)=S)C(=O)C1N=Nc1c(C)cc(C)cc1C (stereo not drawn)	none
CCOc1ncccc1C(=O)OCC(=O)Nc1ccc(C)c(S(=O)(=O)N(C)C)c1	none
CCc1ccccc1N1CC(C(=O)Nc2nccs2)CC1=O (stereo not drawn)	none
O=C(CCCN1C(=O)c2cccc3cccc(c23)C1=O)NC1CCS(=O)(=O)C1 (stereo not drawn)	OX1R antag-1 85 | OX1R HTRF conf inactive | CHO-K1 HTRF cnt 50
O=S1(=O)c2cc(Cl)ccc2N2CCC[C@@H]2CN1Cc1ccc(Cl)c(Cl)c1	none (no result: OX1R antag-1, CHO parental Ca, OX1R antag-2)
CCOC(=O)c1c(COC(=O)c2ccco2)nc2ccccc2[n+]1[O-]	OX1R antag-1 107 | OX1R HTRF conf inactive | CHO-K1 HTRF cnt 28
COC(=O)c1cc(C(=O)OC)cc(-n2c(C)cc(C(=O)COC(=O)CNS(=O)(=O)c3ccc(C)cc3)c2C)c1	none
COc1cccc2cc(-c3nc4ccccc4o3)c(=O)oc12	OX1R antag-1 123 | OX1R HTRF conf inactive | CHO-K1 HTRF cnt 18
c1ccc2c(N3CCCCCC3)nc(-c3ccncc3)nc2c1	OX1R antag-1 88 | OX1R HTRF conf inactive | CHO-K1 HTRF cnt inactive
Cc1nc(SCC(=O)N2CCCC2=O)c2c(C)c(C)sc2n1	none (no result: OX1R antag-1, CHO parental Ca, OX1R antag-2)
COc1ccc(Nc2ncnc3c2oc2ccccc23)cc1	OX1R antag-1 83 | OX1R HTRF conf 62 | CHO-K1 HTRF cnt inactive
CC(Sc1nc(C(C)(C)C)cc(-c2ccccc2)c1C#N)C(=O)Nc1ccccc1 (stereo not drawn)	none
Cc1cc(C)c(O)c(-c2cc(C(=O)NCCc3ccc(S(N)(=O)=O)cc3)[nH]n2)c1	OX1R antag-1 98 | OX1R HTRF conf inactive | CHO-K1 HTRF cnt inactive
CC(C)Cn1c(=O)c2ccccc2n2c(CCC(=O)O)nnc12	none
CCN(C(=O)COC(=O)/C=C/c1cnc2ccccc2n1)C1CCS(=O)(=O)C1 (stereo not drawn)	OX1R antag-1 82.2 | OX1R HTRF conf inactive | CHO-K1 HTRF cnt 46.5
COC(=O)Nc1nn(-c2ccc(C)cc2)c(=O)c(C#N)c1C	OX1R antag-1 137 | OX1R HTRF conf 56 | CHO-K1 HTRF cnt 68
CC(C)(C)OC(=O)N/N=C\c1ccc([N+](=O)[O-])s1	OX1R antag-1 88 | OX1R HTRF conf inactive | CHO-K1 HTRF cnt 44
O=Cc1c(Sc2ccccn2)nc2ccccn2c1=O	OX1R antag-1 96 | OX1R HTRF conf inactive | CHO-K1 HTRF cnt 45
Cc1ccc2nc(SCC(=O)c3ccc(O)cc3O)[nH]c2c1	TAAR1 ag 41, OX1R antag-1 81 | OX1R HTRF conf 79 | CHO-K1 HTRF cnt inactive
NC1=NC(=O)/C(=C\c2ccc(O)c([N+](=O)[O-])c2)S1	OX1R antag-1 90 | OX1R HTRF conf 69 | CHO-K1 HTRF cnt 58
N#CC1=C(N)Oc2cc(O)ccc2C1c1cccnc1 (stereo not drawn)	none
CN1C2=CC=CC=CC2=[N+](C)C12C([N+](=O)[O-])=CC(=[N+]([O-])[O-])C=C2[N+](=O)[O-] (stereo not drawn)	none
COCCn1c(=O)c2ccccc2c2ccccc2c1=O	none
COc1ccccc1NC(=O)COC(=O)c1ccc([N+](=O)[O-])s1	OX1R antag-1 91 | OX1R HTRF conf inactive | CHO-K1 HTRF cnt 48
O=C(Nc1ccc2c(c1)OCCO2)c1cc2ccccc2o1	none
N=c1oc2cc(O)ccc2cc1C(=O)Nc1ccc(F)cc1	none
N#CC1(NC(=O)COC(=O)c2cc([N+](=O)[O-])ccc2N2CCCC2)CCCCC1	none
CCc1cccc(NC(=O)COC(=O)CSc2ccc(C)cc2)c1	none (no result: OX1R antag-1, CHO parental Ca, OX1R antag-2)
COc1cc(/C=N/NC(=O)CC#N)ccc1Oc1nc(Cl)ncc1F	none
Cc1cccc(COCC(CC(C)C)N2CCN(C(=O)c3ccc(C(F)(F)F)cc3)CCC2=O)c1 (stereo not drawn)	none
CC(=O)c1ccc(NC(=O)COc2ccccc2C(=O)Nc2ccc(C)cn2)cc1	none
CCCn1nc([N+](=O)[O-])c(C(C#N)c2nc3ccccc3o2)c(Cl)c1=O (stereo not drawn)	OX1R antag-1 87 | OX1R HTRF conf inactive | CHO-K1 HTRF cnt 22
O=[N+]([O-])c1ccc(-n2nnnc2-c2ccccc2)c([N+](=O)[O-])c1	none
COc1ccc(-c2ccc(SCC(=O)N3CC(=O)Nc4ccccc43)nn2)cc1	OX1R antag-1 97 | OX1R HTRF conf inactive | CHO-K1 HTRF cnt inactive
O=C(NCCO)c1cccc2c1C(=O)c1ccccc1-2	OX1R antag-1 121 | OX1R HTRF conf 58 | CHO-K1 HTRF cnt 53

Screening data as filed in PubChem.
